The record followed here is the RNAGym collection of RNA variant scans (doi:10.1126/science.aae0568).

B1: tRNA (parent)
chain: GUUCCGUUGGCGUAAUGGUAACGCGUCUCCCUCCUAAGGAGAAGACUGCGGGUUCGAGUCCCGUACGGAACG

Fewer inactive variants are shown than the library holds.

This data set covers variants of B1. Briefly: yeast fitness relative to wild type (ratio to wild type); higher = fitter; tRNA-Arg(CCU), competitive growth, 37 C, YPD. The essentials: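 A pool of Saccharomyces cerevisiae strains, each with a tRNA-Arg(CCU) gene variant at the native genomic locus, was competed in YPD at 37°C for 24 hours across six parallel replicates. The variants had been chemically synthesised at a 3% per-site mutation rate over 69 sites, and gene amplicons before and after competition were read by 100-nucleotide paired-end sequencing. Darwinian fitness relative to wild type rested on changes in genotype frequencies. Genotypes required ≥ 100 starting reads, and estimates < 0.5 were set to 0.5.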
For the variant G9C U32A G58C, the yeast fitness came out at 0.583.
On to G9C U19C G48A C66U, for which the yeast fitness was 0.657.
For G9C A40C G51C U64C, the yeast fitness came out at 0.79.
On to G9C U13G U28C G41C A43C A45U U47C C49G U53G A69C, for which the yeast fitness is not above 0.5.
With G9C G39C the figure was 0.64; with G9C C27G C60U A69U, not above 0.5; with G9C A14U C62G, not above 0.5.
The value for G9C U47C was 0.632; that for G9C U47G was 0.595.
The value for G9C C34U C55A A57C was not above 0.5.
As for G9C G52C C60A, the yeast fitness is not above 0.5.
Regarding G9C A43C C55G, the yeast fitness is not above 0.5.
In the case of G9C C11U C22G A65U, the yeast fitness was not above 0.5.
For G9C A20G U35C A36G U59A C66G, the yeast fitness is not above 0.5.
Regarding G9C U32A, the yeast fitness was 0.648.
The value for G9C C24A C62G A69C was not above 0.5; that for G9C C11G G58A was not above 0.5.
The value for G9C A65G was 0.78.
The value for G9C A65U was 0.774.
As for G9C U35G G41A G56A A70C, the yeast fitness was not above 0.5.
With G9C G12C C31A A40U G67A the figure was 0.557; with G9C C46U, 0.896; with G9C U16G A65U, not above 0.5.
In the case of G9C G12A C29A G38A A69G, the yeast fitness is not above 0.5.
For the variant G9C A15G C27A C31G C61U, the yeast fitness is not above 0.5.
The value for G9C A37G C55G C60G was 0.524.
With G9C G39C G67U the figure was not above 0.5; with G9C C34G C61U, 0.553; with G9C C27U C33G A37G, not above 0.5.
The value for G9C G12A was 0.629; that for G9C C46U A57C was 0.662.
In the case of G9C G10C C29G C66U, the yeast fitness was not above 0.5.
For the variant G9C A70C, the yeast fitness amounted to 0.866.
With G9C C30A G38A A42G the figure was 0.515; with G9C A15C A36U A43U, 0.738; with G9C C30G U53C, not above 0.5.
With G9C C11G A57C A70C the figure was not above 0.5.
With G9C C11A A14G U47G A69C the figure was not above 0.5; with G9C A15C C31G A40G A43U, not above 0.5.
Turning to G9C C31G C66A G68C, the yeast fitness turned out to be 0.553.
With G9C U28C A42U U47C the figure was 0.54; with G9C G23A A40C C55G A65G, not above 0.5; with G9C C11A G23A A37U C60U, not above 0.5.
Take G9C U13A G25A A40C C66U: the yeast fitness is not above 0.5.
In the case of G9C U26A, the yeast fitness was 0.613.
Regarding G9C C62U G67C, the yeast fitness was not above 0.5.
The value for G9C G38A A57C was not above 0.5.
The value for G9C C24U C30G G51A C60U was not above 0.5; that for G9C U13C U47G was not above 0.5.
With G9C A45U the figure was 0.771; with G9C A45C, 0.587.
Turning to G9C C49U C55U U64C, the yeast fitness is not above 0.5.
With G9C A15U U28G C66A the figure was not above 0.5; with G9C A42C G68C, 0.542; with G9C C55G, 0.542.
The value for G9C G18C U32G G41C C46U was not above 0.5; that for G9C U54C was 0.704.
The value for G9C U54A was 0.658; that for G9C A40G A42G A57U was not above 0.5; that for G9C G18C C49G was not above 0.5.
G9C G23A C34U: the yeast fitness stood at 0.655.
For G9C C29G C30G G41A, the yeast fitness was not above 0.5.
G9C U19A A21G A43C A65G G67A: the yeast fitness was not above 0.5.
Take G9C C22U C33G A43U A45U C46G U54A A65U: the yeast fitness came out at 0.67.
With G9C G10A G12C C22U A45U the figure was not above 0.5; with G9C A37G, 0.623.
With G9C G41C A45U G50A G67C the figure was 0.616; with G9C A21U C27U, not above 0.5.
With G9C C34G A70G the figure was not above 0.5; with G9C U13C, 0.626; with G9C G58C U59A C60U, not above 0.5.
As for G9C G51C G58A, the yeast fitness was not above 0.5.
The value for G9C C24U C30G was not above 0.5.
On to G9C A15U G17A A37U A45C, for which the yeast fitness was not above 0.5.
Consider G9C C11U G18C C31A, for which the yeast fitness was not above 0.5.
The value for G9C C29U was 0.674; that for G9C C61U was 0.844.
The value for G9C C61G was 0.61; that for G9C C11G G56A was not above 0.5; that for G9C G10C C61U was not above 0.5.
The value for G9C U13C C30G C61U was not above 0.5; that for G9C U19C C24U C27A G68A was not above 0.5.
As to G9C A14U G50C, the yeast fitness came out at 0.682.
For G9C A15G G17A C27A C31G G50A, the yeast fitness was not above 0.5.
The value for G9U G39C A70C was not above 0.5; that for G9C A20U U28A A42U G48A was not above 0.5; that for G9C A69U was 0.841.
The value for G9C A69C was 0.821; that for G9C A43C A57U G63A was not above 0.5; that for G9C U13A G17C was not above 0.5.
The value for G9C U28C was 0.675; that for G9C C24U U26G U54G was not above 0.5.
Regarding G9C C24G G39C C55U A65C, the yeast fitness was not above 0.5.
With G9C G58C the figure was 1.06; with G9C G58A, 0.869; with G9C A37C C46U U53A, not above 0.5.
Turning to G9U C29G A65U, the yeast fitness was not above 0.5.
On to G9C C31G A40C A45C G48C, for which the yeast fitness worked out at 0.668.
In the case of G9C C34G C61U C66U, the yeast fitness was 0.58.
Turning to G9U C34U G41A, the yeast fitness is not above 0.5.
As to G9C C22G C30U, the yeast fitness came out at 0.648.
The value for G9C G17A U64C was not above 0.5.
On to G9C C24U C34A G44C C46U G48A A69G, for which the yeast fitness is not above 0.5.
G9C U32C A36G A70U: the yeast fitness is not above 0.5.
With G9C C24U A37C C61G the figure was not above 0.5; with G9C A42G A57U, 0.521.
For G9C C30A C60U, the yeast fitness stood at 0.655.
As for G9C G51C C62G, the yeast fitness is not above 0.5.
Consider G9C U28A C29A U35G, for which the yeast fitness is not above 0.5.
The value for G9C G18C C49G A65U was 0.553; that for G9C A15G A21G G48A C49G C60A was not above 0.5; that for G9C U28C G44C G51A was not above 0.5.
The value for G9C C46U G48C C62U was not above 0.5; that for G9U A43G was 0.817; that for G9C A57U C60A was 0.727.
Consider G9C A14U A69G, for which the yeast fitness was not above 0.5.
As for G9C U19C C24U C27A, the yeast fitness was not above 0.5.
On to G9C U19C C29U A36U G67A, for which the yeast fitness was not above 0.5.
The value for G9C U54G A70C was 0.545; that for G9C G10C C33U was not above 0.5.
Turning to G9C U26C C34G A37G C60G A65C, the yeast fitness is not above 0.5.
With G9C C29U A70G the figure was 0.602.
The value for G9C A21U C66A was 0.585.
For G9C G10A C29U A37U C62U G67A A70C, the yeast fitness is not above 0.5.
G9C G12A C61G: the yeast fitness is not above 0.5.
With G9C U19C C31G, the yeast fitness was 0.605.
The value for G9U A14C C24U U35C C46G G52A C61A was not above 0.5; that for G9C A15U A21C C29A was 0.773; that for G9C C27G C30G A40U C49U was not above 0.5.
Regarding G9C A36C A37G U64C, the yeast fitness was not above 0.5.
G9C C30U: the yeast fitness was found to be 0.628.
With G9C C30A the figure was 0.664; with G9C C30G, 0.578.
Turning to G9C C27U A40U A65G, the yeast fitness is not above 0.5.
With G9C C34U the figure was 0.776; with G9C C34A, 0.536.
The value for G9C C34G was 0.548.
With G9C C60G the figure was 0.53.
With G9C C60U, the yeast fitness came to 0.618.
The value for G9U G68C was 0.77; that for G9C G39C A69U was not above 0.5.
The value for G9C U16C C30U A65G was not above 0.5; that for G9U C33U A43U U59G was 0.676; that for G9C U32A G56C was not above 0.5.
Take G9C A36U A40U G44A G63A A69C: the yeast fitness was not above 0.5.
As for G9C G23A C33G, the yeast fitness was not above 0.5.
Consider G9C A14U A21C, for which the yeast fitness is 0.61.
With G9C U28A A45C G48C C62G the figure was 0.545.
With G9C C24G A40U C55A the figure was not above 0.5; with G9C C24G C60U U64A, not above 0.5; with G9C C24G G41A G52A C66U, 0.602.
With G9C C31G A40C G50C C55U C60G A69G the figure was 0.549; with G9C U28G C55G A69U, not above 0.5.
For the variant G9C A42C, the yeast fitness was 0.684.
On to G9C A36C C55U, for which the yeast fitness was not above 0.5.
The value for G9C A36C C55A was 0.525; that for G9C G41A C60G A65G was not above 0.5; that for G9C C31U was 0.676.
With G9C C31G the figure was 0.66.
The value for G9C G41A C55U U59A A70U was not above 0.5; that for G9C C29G C34G C60G C62U was not above 0.5; that for G9C U28A C46U A70U was 0.615.
As to G9C A36C C61A, the yeast fitness came out at 0.616.
Take G9C C49G: the yeast fitness came to 0.63.
With G9C C49U the figure was 0.703; with G9C U19C G48A, 0.901.
With G9C A20C C31A A57C C66A A69U the figure was 0.572.
